According to ChEMBL document CHEMBL1158379, “Design, synthesis and hypolipidemic activity of novel 2-(m-tolyloxy) isobutyric acid derivatives” (2009):

Assays:
Format in all cases: functional
[1] = test system: Rattus norvegicus; experiment: Hypolipidemic activity in 14 days high cholesterol diet fed Wistar albino rat hyperlipidemic model assessed as decrease in serum low density lipoprotein cholesterol level at 20 mg/kg, po administered on day 8 to 14; parameters: scale not given: the % may be the effect or the level left
How it was run: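 HCD model in male Wistar rats (160–180 g) on chow plus 2% cholesterol and 1% cholic acid for 14 days. Oral dosing was 20 mg/kg in 0.5% carboxymethylcellulose from day 8 to 14, with groups of six. Rats were fasted 12 h on day 14, and tail blood was taken under mild ether anesthesia. Serum was separated by centrifugation at 3000 rpm for 10 min for lipoprotein cholesterol measurement.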

[2] = test system: Rattus norvegicus; experiment: Ratio of serum LDL cholesterol to serum HDL cholesterol in 14 days high cholesterol diet fed Wistar albino rat at 20 mg/kg, po administered on day 8 to 14
[3] = test system: Rattus norvegicus; experiment: Hypolipidemic activity in 14 days high cholesterol diet fed Wistar albino rat hyperlipidemic model assessed as increase in serum high density lipoprotein cholesterol level at 20 mg/kg, po administered on day 8 to 14
How it was run: (§1)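 Male Wistar rats (160–180 g), acclimatized one week, fed chow with 2% cholesterol and 1% cholic acid for 14 days. Oral dosing was 20 mg/kg in 0.5% CMC on days 8–14, with six rats per group. On day 14, after a 12 h fast, tail blood was drawn under ether. Serum was analysed by kit spectrophotometry. Results are % change versus vehicle-treated hyperlipidemic controls.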

[4] = test system: Rattus norvegicus; experiment: Hypolipidemic activity in 14 days high cholesterol diet fed Wistar albino rat hyperlipidemic model assessed as decrease in serum total cholesterol level at 20 mg/kg, po administered on day 8 to 14; parameters: scale not given: the % may be the effect or the level left; how it was run: as §1
[5] = test system: Rattus norvegicus; experiment: Hypolipidemic activity in 14 days high cholesterol diet fed Wistar albino rat hyperlipidemic model assessed as decrease in serum triglyceride level at 20 mg/kg, po administered on day 8 to 14; parameters: scale not given: the % may be the effect or the level left; how it was run: as §1
[6] = species on record: Homo sapiens; experiment: Reduction of plasma triglyceride level in human; parameters: scale not given: the % may be the effect or the level left
[7] = species on record: Homo sapiens; experiment: Increase of plasma HDL cholesterol level in human

| Compound | Activity [1] [%] | Ratio [2] | Activity [3] [%] | Activity [4] [%] | Activity [5] [%] | Activity [6] [%] | Activity [7] [%] |
| --- | --- | --- | --- | --- | --- | --- | --- |
| CCNC(=S)NNC(=O)C(C)(C)Oc1cccc(C)c1 | -1.16 | 6.08 | 5.85 | -0.59 | 5.44 |  |  |
| Cc1cccc(OC(C)(C)C(=O)N/N=C/c2ccccc2Cl)c1 | 2.6 | 6 | 14.6 | 0 | -1.32 |  |  |
| COc1ccc(NC(=O)C(C)(C)Oc2cccc(C)c2)cc1 | 28.67 | 3.93 | 15.28 | 23.24 | 25.79 |  |  |
| Cc1cccc(OC(C)(C)C(=O)O)c1 | 19.56 | 4.62 | 10.68 | 15.89 | 17.98 |  |  |
| Cc1cccc(OC(C)(C)C(=O)N/N=C/c2ccccc2)c1 | 8.02 | 4.94 | 18.47 | 4.12 | 2.54 |  |  |
| CCOC(=O)c1ccc(NC(=O)C(C)(C)Oc2cccc(C)c2)cc1 | 5.94 | 5.2 | 15.04 | 2.65 | 0.43 |  |  |
| Cc1cccc(OC(C)(C)C(=O)NCCc2ccccc2)c1 | 21.21 | 4.09 | 22.45 | 12.95 | 1.2 |  |  |
| Cc1cccc(OC(C)(C)C(=O)N/N=C/c2ccc([N+](=O)[O-])cc2)c1 | 2.3 | 5.71 | 9.12 | 0.29 | -0.84 |  |  |
| C=CCNC(=S)NNC(=O)C(C)(C)Oc1cccc(C)c1 | -1 | 6.02 | 6.78 | -1.77 | -1.61 |  |  |
| COc1ccc(/C=N/NC(=O)C(C)(C)Oc2cccc(C)c2)cc1 | -9.39 | 5.41 | 15.8 |  | 9.03 |  |  |
| CC(C)(Oc1ccc(CCNC(=O)c2ccc(Cl)cc2)cc1)C(=O)O [BEZAFIBRATE] |  |  |  |  |  | 30 | 5 |
| CCOC(=O)C(C)(C)Oc1ccc(Cl)cc1 [CLOFIBRATE] |  |  |  |  |  | 30 | 5 |
| CC(C)OC(=O)C(C)(C)Oc1ccc(C(=O)c2ccc(Cl)cc2)cc1 [FENOFIBRATE] |  |  |  |  |  | 30 | 5 |
| Cc1ccc(C)c(OCCCC(C)(C)C(=O)O)c1 [GEMFIBROZIL] | 5.35 | 4.81 | 25.18 | 4.68 | 22.23 |  |  |
